Activity calls are given as the source filed them. The rule behind the calls is not given here.
System: BV-2
Experiment: Cytotoxicity against mouse BV-2 cells assessed as reduction in cell viability after 24 hrs by MTT assay
Format: cell-based
Settings: BV-2, 24 h
In short: (§1)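 C6 or BV2 cells seeded at 1–5×10^5 per well; after 12 h exposed to 0, 6.25, 12.5, 25, 50 or 100 μM (final, DMSO <0.4%) for 24 h. MTT added for 4 h, dissolved in DMSO, read at 570 nm. IC50 as mean of three independent experiments run in triplicate.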
With O=C(NCCc1c[nH]c2ccccc12)c1ccc(F)cc1O the IC50 was > 100 µM.
For O=C(NCCc1c[nH]c2ccccc12)c1ccccc1O, the IC50 was > 100 µM.
For COc1ccc2[nH]cc(CCNC(=O)c3ccccc3Nc3cccc(Cl)c3C)c2c1, the IC50 was > 100 µM.
For O=C(NCCc1c[nH]c2ccc(Cl)cc12)c1ccccc1Nc1ccccc1, the IC50 was 62.4 µM.
For Cc1cccc(Nc2ccccc2C(=O)NCCc2c[nH]c3ccc(O)cc23)c1C, the IC50 was 56.4 µM.
Work on Cc1cccc(Nc2ccccc2C(=O)NCCc2c[nH]c3ccccc23)c1C yielded an IC50 of 55.1 µM.
With O=C(NCCc1c[nH]c2ccccc12)c1cc(Cl)ccc1O the IC50 was > 100 µM.
In the case of CN(c1ccccc1)c1ccccc1C(=O)NCCc1c[nH]c2ccccc12, the IC50 is reported as 7.98 µM.
With Cc1ccc2[nH]cc(CCNC(=O)c3ccccc3O)c2c1 the IC50 was > 100 µM.

System: not listed separately
Experiment: Antioxidant activity assessed as DPPH radical scavenging activity incubated for 30 mins
Format: functional
Settings: not given
In short: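 Compound in ethanol at 2.5–40 μM final, mixed 1:1 with 700 μmol/L ethanolic DPPH; 30 min in the dark at room temperature, absorbance at 515 nm. Serotonin used as standard; EC50 from three independent experiments.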
For COc1ccc2[nH]cc(CCNC(C)=O)c2c1 [MELATONIN], the EC50 was > 40 µM.
With NCCc1c[nH]c2ccc(O)cc12 [SEROTONIN] the EC50 was 0.63 µM.

Molecular target: Prostaglandin G/H synthase 1 (Homo sapiens) (UniProt P23219)
Experiment: Inhibition of human COX1 assessed as reduction in PGF2alpha formation using arachidonic acid as substrate incubated for 10 mins by ELISA
Settings: not given
For O=C(NCCc1c[nH]c2ccccc12)c1ccc(F)cc1O, the IC50 was > 40 µM.
With O=C(NCCc1c[nH]c2ccc(Cl)cc12)c1ccccc1Nc1ccccc1 the IC50 was 1.34 µM.
For O=C(O)c1ccccc1O [SALICYLIC ACID], the IC50 was > 40 µM.
With O=C(NCCc1c[nH]c2ccccc12)c1cc(Cl)ccc1O the IC50 was > 40 µM.
For Cc1ccc2[nH]cc(CCNC(=O)c3ccccc3O)c2c1, the IC50 was > 40 µM.

System: not listed separately
Experiment: Inhibition of LPS-induced NO production in mouse BV-2 cells incubated for 24 hrs by Griess reagent based assay
Format: functional, cell-based
Settings: BV-2, 24 h
In short: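 BV2 cells at 5×10^5 cells/mL, LPS 1 μg/mL plus compound at 2.5–40 μM final for 24 h. Supernatant nitrite measured with Griess reagent for 15 min at room temperature in the dark, 540 nm, against a NaNO2 standard curve; IC50 from three repeats.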
With O=C(NCCc1c[nH]c2ccccc12)c1ccc(F)cc1O the IC50 was > 40 µM.
With O=C(NCCc1c[nH]c2ccccc12)c1ccccc1O the IC50 was 26.4 µM.
For O=C(NCCc1c[nH]c2ccccc12)c1cc(Cl)ccc1O, the IC50 was > 40 µM.
With Cc1ccc2[nH]cc(CCNC(=O)c3ccccc3O)c2c1 the IC50 was > 40 µM.

Species on record: Homo sapiens
Experiment: Selectivity index, ratio of IC50 for inhibition of human COX1 to IC50 for inhibition of human COX2
Settings: not given
With O=C(NCCc1c[nH]c2ccc(Cl)cc12)c1ccccc1Nc1ccccc1 the Ratio IC50 was 2.31.

Molecular target: Prostaglandin G/H synthase 2 (Homo sapiens) (UniProt P35354)
Sequence (P35354 whole entry, looked up): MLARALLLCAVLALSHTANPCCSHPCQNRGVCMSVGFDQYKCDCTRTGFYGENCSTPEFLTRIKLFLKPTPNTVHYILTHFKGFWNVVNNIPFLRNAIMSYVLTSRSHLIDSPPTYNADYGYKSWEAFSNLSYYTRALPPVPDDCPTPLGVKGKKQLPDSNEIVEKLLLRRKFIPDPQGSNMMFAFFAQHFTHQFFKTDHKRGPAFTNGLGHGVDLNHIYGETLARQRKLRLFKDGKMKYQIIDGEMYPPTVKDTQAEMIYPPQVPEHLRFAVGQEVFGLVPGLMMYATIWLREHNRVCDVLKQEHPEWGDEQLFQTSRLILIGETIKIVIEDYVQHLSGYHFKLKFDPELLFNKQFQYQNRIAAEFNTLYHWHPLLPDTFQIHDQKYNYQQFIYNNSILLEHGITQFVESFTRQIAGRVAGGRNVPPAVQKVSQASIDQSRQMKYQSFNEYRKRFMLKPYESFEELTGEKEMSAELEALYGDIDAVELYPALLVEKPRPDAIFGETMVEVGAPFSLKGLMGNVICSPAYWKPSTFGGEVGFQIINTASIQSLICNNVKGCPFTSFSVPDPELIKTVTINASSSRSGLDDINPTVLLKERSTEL
Experiment: Inhibition of human COX2 assessed as reduction in PGF2alpha formation using arachidonic acid as substrate incubated for 10 mins by ELISA
Settings: not given
With O=C(NCCc1c[nH]c2ccccc12)c1ccc(F)cc1O the IC50 was > 40 µM.
For O=C(NCCc1c[nH]c2ccccc12)c1ccccc1O, the IC50 was > 40 µM.
With COc1ccc2[nH]cc(CCNC(=O)c3ccccc3Nc3cccc(Cl)c3C)c2c1 the IC50 was > 40 µM.
For O=C(NCCc1c[nH]c2ccc(Cl)cc12)c1ccccc1Nc1ccccc1, the IC50 was 0.58 µM.
Cc1cccc(Nc2ccccc2C(=O)NCCc2c[nH]c3ccc(O)cc23)c1C showed an IC50 of 1.4 µM.
For Cc1cccc(Nc2ccccc2C(=O)NCCc2c[nH]c3ccccc23)c1C, the IC50 was 2.31 µM.
With O=C(O)c1ccccc1O [SALICYLIC ACID] the IC50 was > 40 µM.
Molecule O=C(NCCc1c[nH]c2ccccc12)c1cc(Cl)ccc1O has an IC50 of 10.4 µM.
For CN(c1ccccc1)c1ccccc1C(=O)NCCc1c[nH]c2ccccc12, the IC50 was > 40 µM.
For Cc1ccc2[nH]cc(CCNC(=O)c3ccccc3O)c2c1, the IC50 was > 40 µM.

System: not listed separately
Experiment: Induction of apoptosis in LPS-induced hippocampal neuroinflammatory Kunming mouse model at 50 mg/kg, ip administered bid for 6 days by Nissl staining based microscopic method
Format: organism-based
Settings: in vivo, 144 h, time 6 day
In short: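 Male Kunming mice (8 weeks, 20–25 g, n = 10/group) were anaesthetised with i.p. chloral hydrate, then given LPS (3 μL of 10 mg/mL) into the lateral ventricle at 0.5 μL/min; sham mice received 3 μL saline. Compound was then given i.p. at 50 mg/kg in saline with 1% methyl cellulose for six consecutive days. Behaviour and deaths were recorded, and hippocampal slices were Nissl-stained.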
With COc1ccc2[nH]cc(CCNC(C)=O)c2c1 [MELATONIN] the Activity was “Toxic”.
For O=C(O)c1ccccc1O [SALICYLIC ACID], the Activity was “Toxic”.

System: Mus musculus
Experiment: Antiinflammatory activity against LPS-induced hippocampal neuroinflammatory Kunming mouse model assessed as reduction in GFAP level in hippocampus at 50 mg/kg, ip administered bid for 6 days by DAPI staining based microscopic method
Format: functional, organism-based
Settings: time 6.0 day
With O=C(O)c1ccccc1O [SALICYLIC ACID] the Activity was “Active”.

System: not listed separately
Experiment: Cmax in Sprague-Dawley rat at 50 mg/kg, ip up to 24 hrs by LC-MS analysis
Format: ADME, organism-based
Design: route intraperitoneal, dose 50 mg/kg, time <=24
Settings: in vivo
In short: (§2)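 Male Sprague-Dawley rats, six per group, single 50 mg/kg intraperitoneal dose; parameters derived by non-compartmental analysis using the linear trapezoidal method; mean ± SD, n = 6.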
COc1ccc2[nH]cc(CCNC(C)=O)c2c1 [MELATONIN] gave a Cmax of 1150 ng/mL.

System: C6
Experiment: Cytotoxicity against rat C6 cells assessed as reduction in cell viability after 24 hrs by MTT assay
Format: cell-based
Settings: C6, 24 h
In short: as §1
In the case of O=C(NCCc1c[nH]c2ccccc12)c1ccc(F)cc1O, the IC50 is reported as > 100 µM.
In the case of O=C(NCCc1c[nH]c2ccccc12)c1ccccc1O, the IC50 is reported as > 100 µM.
COc1ccc2[nH]cc(CCNC(=O)c3ccccc3Nc3cccc(Cl)c3C)c2c1 gave an IC50 of 62.4 µM.
For O=C(NCCc1c[nH]c2ccc(Cl)cc12)c1ccccc1Nc1ccccc1, the IC50 was 79.3 µM.
In the case of Cc1cccc(Nc2ccccc2C(=O)NCCc2c[nH]c3ccc(O)cc23)c1C, the IC50 is reported as 80.5 µM.
Work on Cc1cccc(Nc2ccccc2C(=O)NCCc2c[nH]c3ccccc23)c1C yielded an IC50 of 95.2 µM.
For O=C(NCCc1c[nH]c2ccccc12)c1cc(Cl)ccc1O, the IC50 was > 100 µM.
CN(c1ccccc1)c1ccccc1C(=O)NCCc1c[nH]c2ccccc12 gave an IC50 of 28.5 µM.
In the case of Cc1ccc2[nH]cc(CCNC(=O)c3ccccc3O)c2c1, the IC50 is reported as > 100 µM.

System: C6
Experiment: Inhibition of LPS-induced NO production in rat C6 cells incubated for 24 hrs by Griess reagent based assay
Format: functional, cell-based
Settings: C6, 24 h
In short: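 C6 cells at 5×10^5 cells/mL, LPS 10 μg/mL plus compound at 2.5–40 μM final for 24 h. Nitrite measured with Griess reagent at 540 nm against a NaNO2 standard; IC50 from three repeats.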
With O=C(NCCc1c[nH]c2ccccc12)c1ccc(F)cc1O the IC50 was > 40 µM.
In the case of O=C(NCCc1c[nH]c2ccccc12)c1ccccc1O, the IC50 is reported as > 40 µM.
In the case of O=C(NCCc1c[nH]c2ccccc12)c1cc(Cl)ccc1O, the IC50 is reported as > 40 µM.
In the case of Cc1ccc2[nH]cc(CCNC(=O)c3ccccc3O)c2c1, the IC50 is reported as > 40 µM.

System: not listed separately
Experiment: Tmax in Sprague-Dawley rat at 50 mg/kg, ip up to 24 hrs by LC-MS analysis
Format: ADME, organism-based
Settings: in vivo
In short: as §2
COc1ccc2[nH]cc(CCNC(C)=O)c2c1 [MELATONIN] showed a Tmax of 11.4 min.

System: not listed separately
Experiment: Half life in Sprague-Dawley rat at 50 mg/kg, ip up to 24 hrs by LC-MS analysis
Format: ADME, organism-based
Settings: in vivo
In short: as §2
COc1ccc2[nH]cc(CCNC(C)=O)c2c1 [MELATONIN] showed a half-life of 32.4 min.

Reference: ChEMBL document CHEMBL4680229, “Design, synthesis and bioactivity study of N-salicyloyl tryptamine derivatives as multifunctional agents for the treatment of neuroinflammation” (Eur J Med Chem, 2020)
